ChEMBL document CHEMBL4376814, “Novel cyclin-dependent kinase 9 (CDK9) inhibitor with suppression of cancer stemness activity against non-small-cell lung cancer” (Eur J Med Chem, 2019)
Active and inactive are the calls of the source. No cut-off for these calls is given here.

Key:
[1] = molecular target: CDK9/cyclin T1 (Homo sapiens) (UniProt O60563+P50750); assay: Inhibition of recombinant full-length human CDK9/cyclinT1 at 1 uM using KTFCGTPEYLAPEVRREPRILSEEEQEMFRDFDYIADWC peptide as substrate measured after 40 mins in presence of [gamma33P]ATP by scintillation counting method relative to control; assay type: protein-complex assay
Outline: (§1)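 Percent inhibition of kinase activity at a single compound concentration, measured by the outsourced Eurofins KinaseProfiler panel. Values are the mean of two independent experiments.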

[2] = molecular target: CDK4/Cyclin D3 (Homo sapiens) (UniProt P11802+P30281); assay: Inhibition of recombinant full-length human CDK4/cyclinD3 at 500 nM using Rb fragment as substrate measured after 40 mins in presence of [gamma33P]ATP by scintillation counting method relative to control; assay type: protein-complex assay; outline: as §1
[3] = test system: NCI-H1299; assay: Induction of cell cycle arrest in human H1299 cells assessed as increase in accumulation of cells at G2/M phase at 1 uM after 24 hrs by propidium iodide/RNase staining based flow cytometric analysis (reference value: 19%); assay type: functional
Outline: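 A549 and H1299 plated at 5×10^5 cells/mL in 6-well plates, treated after adherence for 24 h. Washed with PBS, fixed overnight in ice-cold 75% ethanol, stained with propidium iodide plus RNase A for 30 min at 37 °C, analysed by flow cytometry for phase distribution. Means ± SD, three independent experiments.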

[4] = test system: NCI-H1299; assay: Induction of apoptosis in human H1299 cells assessed as late apoptotic cells at 1 uM after 48 hrs by AnnexinV-FITC/PI staining-based flow cytometric analysis (reference value: 1.77%); assay type: functional
[5] = test system: A549; assay: Down regulation of CDK9 expression in human A549 cells at 0.25 to 1 uM after 24 hrs by Western blot analysis; assay type: functional, cell-based
Outline: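 A549 and H1299 cells treated for 24 h with serial dilutions alongside a DMSO control. Protein extracts resolved and immunoblotted.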

[6] = test system: A549; assay: Inhibition of tumorsphere formation in human A549 cells assessed as reduction in side population ratio by PI/Hoechst 33342 staining based flow cytometry; assay type: functional, cell-based
[7] = test system: NCI-H1299; assay: Inhibition of tumorsphere formation in human H1299 cells assessed as decrease in number of spheres at 0.25 to 1 uM after 2 weeks by microscopic analysis; assay type: functional, cell-based
[8] = test system: NCI-H1299; assay: Antitumour activity against human H1299 cells xenografted in po dosed Balb/c mouse assessed as inhibition of tumour growth after 21 days by digital caliper method; assay type: functional, organism-based
Outline: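 Female nude mice, 6-8 weeks old, injected subcutaneously with 1×10^6 H1299 cells (100 µL of a 1×10^7/mL suspension in serum-free medium). At 100-120 mm3, randomized into groups of 5. Dosed orally each day for 21 days with drug dissolved in DMSO, or with vehicle. Caliper measurements and body weight taken every other day. Volume = short²×long×0.5. Growth inhibition based on change in volume relative to vehicle. Tumours weighed at the end.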

[9] = test system: Tyrosine-protein kinase ABL1 (Homo sapiens), P00519 [M351T]; assay: Inhibition of human ABL M351T mutant (27 to end residues) at 1 uM using EAIYAAPFAKKK as substrate measured after 40 mins in presence of [gamma33P]ATP by scintillation counting method relative to control; outline: as §1
[10] = molecular target: Serine/threonine-protein kinase B-raf (Homo sapiens) (UniProt P15056); assay: Inhibition of recombinant human BRAF (416 to end residues) at 1 uM using myelin basic protein as substrate measured after 40 mins in presence of [gamma33P]ATP by scintillation counting method relative to control
Sequence of Serine/threonine-protein kinase B-raf (Homo sapiens) (P15056 whole entry): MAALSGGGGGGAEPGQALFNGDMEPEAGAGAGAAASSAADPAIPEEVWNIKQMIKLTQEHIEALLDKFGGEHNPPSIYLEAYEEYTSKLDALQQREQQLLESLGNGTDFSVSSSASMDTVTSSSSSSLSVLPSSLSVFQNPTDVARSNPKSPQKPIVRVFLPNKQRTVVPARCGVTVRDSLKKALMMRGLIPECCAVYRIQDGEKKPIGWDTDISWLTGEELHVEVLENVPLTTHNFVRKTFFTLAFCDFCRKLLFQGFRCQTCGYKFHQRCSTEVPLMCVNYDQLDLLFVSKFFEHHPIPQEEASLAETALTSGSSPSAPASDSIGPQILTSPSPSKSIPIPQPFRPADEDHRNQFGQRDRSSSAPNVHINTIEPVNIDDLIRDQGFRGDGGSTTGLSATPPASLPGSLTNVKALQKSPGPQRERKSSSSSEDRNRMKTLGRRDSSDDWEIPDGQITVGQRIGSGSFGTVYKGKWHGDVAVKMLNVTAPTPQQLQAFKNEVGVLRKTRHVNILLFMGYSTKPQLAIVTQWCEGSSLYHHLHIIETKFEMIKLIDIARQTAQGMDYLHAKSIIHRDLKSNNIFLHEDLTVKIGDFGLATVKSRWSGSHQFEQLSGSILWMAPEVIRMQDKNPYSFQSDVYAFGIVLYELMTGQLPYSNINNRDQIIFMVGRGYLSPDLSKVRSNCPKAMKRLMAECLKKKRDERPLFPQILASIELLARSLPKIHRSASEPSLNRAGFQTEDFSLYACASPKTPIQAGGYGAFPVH

[11] = molecular target: Mitogen-activated protein kinase kinase kinase 3 (Homo sapiens) (UniProt Q99759); assay: Inhibition of full-length recombinant human MEKK3 at 1 uM using myelin basic protein as substrate measured after 120 mins in presence of [gamma33P]ATP by scintillation counting method relative to control; outline: as §1
Sequence of Mitogen-activated protein kinase kinase kinase 3 (Homo sapiens) (Q99759 whole entry): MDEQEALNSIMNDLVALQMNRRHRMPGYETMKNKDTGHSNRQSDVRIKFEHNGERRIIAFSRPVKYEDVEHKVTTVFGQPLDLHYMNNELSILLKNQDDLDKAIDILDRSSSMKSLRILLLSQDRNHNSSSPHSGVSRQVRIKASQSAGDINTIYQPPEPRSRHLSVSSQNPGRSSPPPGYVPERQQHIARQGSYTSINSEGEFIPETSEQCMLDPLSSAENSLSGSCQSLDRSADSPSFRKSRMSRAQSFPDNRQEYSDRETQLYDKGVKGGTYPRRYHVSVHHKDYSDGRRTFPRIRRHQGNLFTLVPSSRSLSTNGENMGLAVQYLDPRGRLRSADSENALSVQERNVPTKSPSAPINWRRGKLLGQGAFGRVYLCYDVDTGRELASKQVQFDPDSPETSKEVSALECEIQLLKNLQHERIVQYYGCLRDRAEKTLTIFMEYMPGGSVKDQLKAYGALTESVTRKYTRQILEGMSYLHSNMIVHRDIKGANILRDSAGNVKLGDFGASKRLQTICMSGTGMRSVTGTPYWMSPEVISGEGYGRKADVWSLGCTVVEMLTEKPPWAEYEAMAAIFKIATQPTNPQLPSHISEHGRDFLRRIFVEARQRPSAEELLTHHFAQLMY

[12] = test system: Hepatocyte growth factor receptor (Homo sapiens), P08581 [D1228H]; assay: Inhibition of recombinant human MET A1209G/V1290L/D1246H mutant (974 to end residues) at 1 uM using KKKGQEEEYVFIE as substrate measured after 40 mins in presence of [gamma33P]ATP by scintillation counting method relative to control
[13] = molecular target: SRSF protein kinase 3 (Homo sapiens) (UniProt Q9UPE1); assay: Inhibition of recombinant full-length human MSSK1 at 1 uM using ERMRPRKRQGSVRRRV as substrate measured after 40 mins in presence of [gamma33P]ATP by scintillation counting method relative to control
Sequence of SRSF protein kinase 3 (Homo sapiens) (Q9UPE1 whole entry): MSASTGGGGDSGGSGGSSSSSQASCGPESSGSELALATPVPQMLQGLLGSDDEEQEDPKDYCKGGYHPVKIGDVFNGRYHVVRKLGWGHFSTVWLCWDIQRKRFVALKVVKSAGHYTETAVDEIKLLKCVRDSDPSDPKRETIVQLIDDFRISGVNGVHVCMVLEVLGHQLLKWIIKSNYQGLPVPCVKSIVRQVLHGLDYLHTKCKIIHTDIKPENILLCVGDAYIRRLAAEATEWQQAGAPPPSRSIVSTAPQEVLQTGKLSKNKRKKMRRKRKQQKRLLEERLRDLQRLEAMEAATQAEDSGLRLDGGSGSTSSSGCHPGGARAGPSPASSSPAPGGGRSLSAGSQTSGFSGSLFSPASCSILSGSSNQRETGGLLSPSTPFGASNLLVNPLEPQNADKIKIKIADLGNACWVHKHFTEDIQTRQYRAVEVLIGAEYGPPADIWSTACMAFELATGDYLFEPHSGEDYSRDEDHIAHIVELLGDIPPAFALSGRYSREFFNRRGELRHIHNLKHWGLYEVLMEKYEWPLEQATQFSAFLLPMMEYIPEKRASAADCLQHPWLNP

[14] = molecular target: Serine/threonine-protein kinase 3 (Homo sapiens) (UniProt Q13188); assay: Inhibition of recombinant human MST2 (2 to end residues) at 1 uM using myelin basic protein as substrate measured after 40 mins in presence of [gamma33P]ATP by scintillation counting method relative to control
Sequence of Serine/threonine-protein kinase 3 (Homo sapiens) (Q13188 whole entry): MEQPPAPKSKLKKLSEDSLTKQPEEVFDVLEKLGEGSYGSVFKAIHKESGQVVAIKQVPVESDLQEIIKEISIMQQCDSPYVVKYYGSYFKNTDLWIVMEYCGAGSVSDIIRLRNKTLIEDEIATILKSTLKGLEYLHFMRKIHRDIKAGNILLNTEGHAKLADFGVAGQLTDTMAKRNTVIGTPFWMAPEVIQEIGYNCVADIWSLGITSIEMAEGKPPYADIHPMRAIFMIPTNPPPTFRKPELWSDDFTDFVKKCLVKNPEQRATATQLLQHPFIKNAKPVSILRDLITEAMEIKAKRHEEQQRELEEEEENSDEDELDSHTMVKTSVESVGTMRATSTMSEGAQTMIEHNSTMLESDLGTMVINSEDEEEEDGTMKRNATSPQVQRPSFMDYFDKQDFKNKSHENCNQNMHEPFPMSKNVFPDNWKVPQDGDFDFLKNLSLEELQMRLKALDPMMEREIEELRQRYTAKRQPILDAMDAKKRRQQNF

[15] = molecular target: Cyclin-dependent kinase-like 2 (Homo sapiens) (UniProt Q92772); assay: Inhibition of human CDKL2 at 1 uM at 1 uM by radiometric method relative to control; outline: as §1
Sequence of Cyclin-dependent kinase-like 2 (Homo sapiens) (Q92772 whole entry): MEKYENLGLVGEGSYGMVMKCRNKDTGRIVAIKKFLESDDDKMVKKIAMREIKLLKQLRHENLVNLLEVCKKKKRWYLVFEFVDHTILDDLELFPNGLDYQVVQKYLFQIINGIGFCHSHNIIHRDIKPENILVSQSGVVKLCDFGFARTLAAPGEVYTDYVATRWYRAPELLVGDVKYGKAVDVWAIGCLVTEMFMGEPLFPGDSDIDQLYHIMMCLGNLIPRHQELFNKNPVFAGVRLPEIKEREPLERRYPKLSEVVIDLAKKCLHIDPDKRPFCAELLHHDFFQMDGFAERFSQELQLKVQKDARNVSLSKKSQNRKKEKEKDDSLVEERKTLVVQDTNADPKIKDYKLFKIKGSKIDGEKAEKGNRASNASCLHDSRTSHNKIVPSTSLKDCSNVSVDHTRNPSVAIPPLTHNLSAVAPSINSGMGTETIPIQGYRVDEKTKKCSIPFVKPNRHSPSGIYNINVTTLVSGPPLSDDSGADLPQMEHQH

[16] = molecular target: [Pyruvate dehydrogenase (acetyl-transferring)] kinase isozyme 4, mitochondrial (Homo sapiens) (UniProt Q16654); assay: Inhibition of recombinant full-length human PDHK4 at 1 uM using KKKYHGHSMSDPGVSYRT as substrate measured after 40 mins in presence of [gamma33P]ATP by scintillation counting method relative to control
Sequence of [Pyruvate dehydrogenase (acetyl-transferring)] kinase isozyme 4, mitochondrial (Homo sapiens) (Q16654 whole entry, looked up): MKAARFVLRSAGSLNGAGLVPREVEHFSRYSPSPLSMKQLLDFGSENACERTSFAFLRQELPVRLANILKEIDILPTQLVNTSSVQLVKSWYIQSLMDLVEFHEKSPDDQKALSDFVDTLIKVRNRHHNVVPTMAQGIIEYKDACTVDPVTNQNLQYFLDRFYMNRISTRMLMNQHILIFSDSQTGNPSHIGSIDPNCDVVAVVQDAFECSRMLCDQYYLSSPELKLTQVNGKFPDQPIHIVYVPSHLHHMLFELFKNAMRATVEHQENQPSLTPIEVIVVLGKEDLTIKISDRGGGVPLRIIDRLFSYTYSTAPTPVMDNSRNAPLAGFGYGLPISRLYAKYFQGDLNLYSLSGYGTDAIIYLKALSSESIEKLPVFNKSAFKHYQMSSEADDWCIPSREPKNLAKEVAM

[17] = molecular target: Tyrosine-protein kinase CSK (Homo sapiens) (UniProt P41240); assay: Inhibition of recombinant full-length human CSK at 1 uM using poly(Glu, Tyr) 4:1 as substrate measured after 40 mins in presence of [gamma33P]ATP by scintillation counting method relative to control
Outline: (§2)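 Single-point inhibition at 1 µM was measured in the Eurofins KinaseProfiler panel. Values are the mean of two independent experiments.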

[18] = molecular target: Death-associated protein kinase 2 (Homo sapiens) (UniProt Q9UIK4); assay: Inhibition of recombinant full-length human DAPK2 at 1 uM using calmodulin as substrate measured after 40 mins in presence of [gamma33P]ATP by scintillation counting method relative to control
Sequence of Death-associated protein kinase 2 (Homo sapiens) (Q9UIK4 whole entry, looked up, the tested form may be a part): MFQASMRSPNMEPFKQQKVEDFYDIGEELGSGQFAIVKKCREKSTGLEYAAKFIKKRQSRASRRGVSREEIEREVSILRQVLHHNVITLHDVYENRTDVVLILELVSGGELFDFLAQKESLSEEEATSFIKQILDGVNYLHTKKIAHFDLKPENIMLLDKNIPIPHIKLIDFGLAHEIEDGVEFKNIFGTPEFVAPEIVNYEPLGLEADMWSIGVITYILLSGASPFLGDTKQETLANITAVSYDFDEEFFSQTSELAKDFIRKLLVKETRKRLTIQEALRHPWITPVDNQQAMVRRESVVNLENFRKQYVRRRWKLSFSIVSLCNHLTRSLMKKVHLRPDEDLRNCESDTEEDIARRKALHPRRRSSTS

[19] = species: Homo sapiens; assay: Inhibition of recombinant human Plk4 S34T mutant (1 to 273 residues) at 1 uM using casein as substrate measured after 120 mins in presence of [gamma33P]ATP by scintillation counting method relative to control
[20] = molecular target: Proto-oncogene tyrosine-protein kinase Src (Homo sapiens) (UniProt P12931); assay: Inhibition of human Src (1 to 530 residues) at 1 uM using GGEEEEYFELVKKKK as substrate measured after 40 mins in presence of [gamma33P]ATP by scintillation counting method relative to control; outline: as §1
[21] = test system: Angiopoietin-1 receptor (Homo sapiens), Q02763 [Q939H,Q940H,R849W]; assay: Inhibition of human Tie2 Q939H/Q940H/R849W mutant (771 to end residues) at 1 uM using EFPIYDFLPAKKK as substrate measured after 40 mins in presence of [gamma33P]ATP by scintillation counting method relative to control; outline: as §2
Sequence of Angiopoietin-1 receptor (Homo sapiens), Q02763 [Q939H,Q940H,R849W] (Q02763 whole entry R849W/Q939H/Q940H, the tested form may be a part): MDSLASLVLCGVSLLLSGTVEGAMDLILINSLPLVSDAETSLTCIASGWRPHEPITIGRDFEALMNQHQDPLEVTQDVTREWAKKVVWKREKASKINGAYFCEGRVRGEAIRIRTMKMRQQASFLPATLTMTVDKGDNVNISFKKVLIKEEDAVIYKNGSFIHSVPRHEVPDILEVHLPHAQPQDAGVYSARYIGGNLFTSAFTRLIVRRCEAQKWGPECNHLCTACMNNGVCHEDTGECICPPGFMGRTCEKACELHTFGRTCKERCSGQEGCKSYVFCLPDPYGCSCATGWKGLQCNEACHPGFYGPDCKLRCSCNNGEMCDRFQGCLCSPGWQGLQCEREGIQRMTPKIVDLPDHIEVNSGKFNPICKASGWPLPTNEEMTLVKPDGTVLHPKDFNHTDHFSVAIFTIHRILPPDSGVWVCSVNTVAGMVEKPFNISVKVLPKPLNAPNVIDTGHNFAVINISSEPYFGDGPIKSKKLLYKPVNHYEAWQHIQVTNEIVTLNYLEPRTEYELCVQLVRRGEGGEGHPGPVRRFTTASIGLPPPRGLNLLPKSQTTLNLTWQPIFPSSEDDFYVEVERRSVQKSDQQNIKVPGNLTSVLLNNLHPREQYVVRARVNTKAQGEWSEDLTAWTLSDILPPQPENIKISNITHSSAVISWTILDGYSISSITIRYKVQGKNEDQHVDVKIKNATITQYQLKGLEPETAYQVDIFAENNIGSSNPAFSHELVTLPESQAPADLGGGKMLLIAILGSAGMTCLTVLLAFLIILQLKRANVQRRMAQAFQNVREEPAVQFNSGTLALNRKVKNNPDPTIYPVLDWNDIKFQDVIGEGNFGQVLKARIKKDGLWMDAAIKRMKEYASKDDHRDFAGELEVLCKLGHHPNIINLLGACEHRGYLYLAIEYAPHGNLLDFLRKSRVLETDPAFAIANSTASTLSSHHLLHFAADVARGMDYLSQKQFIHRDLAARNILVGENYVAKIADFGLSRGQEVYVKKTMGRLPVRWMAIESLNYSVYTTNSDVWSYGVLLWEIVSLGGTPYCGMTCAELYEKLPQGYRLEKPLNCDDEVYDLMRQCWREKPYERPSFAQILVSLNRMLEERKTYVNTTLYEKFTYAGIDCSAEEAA

[22] = molecular target: LIM domain kinase 2 (Homo sapiens) (UniProt P53671); assay: Inhibition of recombinant human LIMK2 at 1 uM by radiometric method relative to control

CN(C)C(=O)c1cc2cnc(Nc3ccc(NC(=O)CCCCCCCN=C=S)cc3)nc2n1C1CCCC1
inhibition [1]: 98%
inhibition [2]: 75%
Activity [3]: 34.4%
Activity [4]: 4.51%
Activity [5]: inactive
inhibition [6]: Dose-dependent effect
inhibition [7]: Active
TGI [8]: Dose-dependent effect
inhibition [9]: 49%
inhibition [10]: 34%
inhibition [11]: 66%
inhibition [12]: 74%
inhibition [13]: 18%
inhibition [14]: 43%
inhibition [15]: 57%
inhibition [16]: -3%
inhibition [17]: 1%
inhibition [18]: -8%
inhibition [19]: 50%
inhibition [20]: 36%
inhibition [21]: 12%
inhibition [22]: 13%
